The chains are these.
B1: tRNA (parent)
chain: GUUCCGUUGGCGUAAUGGUAACGCGUCUCCCUCCUAAGGAGAAGACUGCGGGUUCGAGUCCCGUACGGAACG

This sample holds only a part of the variants without activity.

Variants of B1 are the subject of the series. As to the kind of experiment: yeast fitness relative to wild type (ratio to wild type); higher = fitter; tRNA-Arg(CCU), competitive growth, 37 C, YPD. An outline of the steps:
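Changes in genotype frequencies gave Darwinian fitness relative to wild type. Frequencies were read by 100-nucleotide paired-end sequencing of gene amplicons before and after pooled Saccharomyces cerevisiae strains, carrying tRNA-Arg(CCU) gene variants at the native locus, were competed in YPD at 37°C for 24 hours in six replicates. A genotype was kept only with ≥ 100 starting reads, and estimates < 0.5 were set to 0.5.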
As to GUUCCGUUGGCGUAAUGGUUACGCAUCUCCCUCCUAAGGAGAAGACUGCGGGUUCGAGUACCGUUCGGAGCG [A20U G25A C60A A65U A70G], the yeast fitness is at most 0.5.
Next, GUUCCGUUGGCGUAAUGGUUACGCAUUUCCCUCCUAAGGAGAAGACUGCGGGUUCGAGUCCCGUACGGAACG [A20U G25A C27U]: 0.595; GUUCCGUUGGCGUAAUGGUUACGCAUCUCCCUCCUAAGGAGAAGACUGCGGGUUCGAGUCCCGUACGGAACG [A20U G25A]: 1.03.
As to GUUCCGUUGGCGUAAUGGUUACGCGUCUCCCUCCUAAGGAGAAGACUGCGGGUUCGAGUCCGCUACGGAACG [A20U C62G G63C], the yeast fitness is 0.601.
Consider GUUCCGUUGGCGUAAUGGUUACGCGUCUCCCUCCUAAAGAGAAGACUGCGGGUUCGAGUCCCGUACCGAACG [A20U G38A G67C], for which the yeast fitness was at most 0.5.
The result for GUUCCGUUGGCGUAAUGGUUACGCGUCUCCCUCCUAAGAAGAAGACUGCGCGUUGGAGUCCCGUACGGAACG [A20U G39A G51C C55G] reads at most 0.5.
On to GUUCCGUUGGCGUAAUGGUUACGCGUCUCCCUCCUAAGGACAAGACUGCGGGUUCCAGUCCCGUACGCAACG [A20U G41C G56C G68C], for which the yeast fitness was at most 0.5.
Next, GUUCCGUUGGCGUAAUGGUUACGCCUCUCCCUCCUAAGGAGAAGACAGCGGGUUCGAGUGCCGUACGGAACG [A20U G25C U47A C60G]: at most 0.5; GUUCCGUUGGCGUAAUGGUUACACGUCUCCCUCCUAAGGAGAAGACUGCGGGUUCGCGUCCCGUACGGAACG [A20U G23A A57C]: at most 0.5; GUUCCGUUGGCGUAAUGGUUACGCAUCUCCCUCCUAAGGAGAAGACUGCGGGUUCGAGUCCCAUACGGAACG [A20U G25A G63A]: 0.716.
Turning to GUUCCGUUGGCGUAAUGGUUACGCGUCUCCCUCCUAAGGAGAAGACUGUGGGUUCGAGUCCCGUCCGGAACG [A20U C49U A65C], the yeast fitness was 0.655.
As for GUUCCGUUGGCGUAAUGGUUACGCGUCUCCCUCGUAAGGAGAAGACUCCGGGUUCGAGCCCCGUACGGAACG [A20U C34G G48C U59C], the yeast fitness turned out to be 0.548.
In the case of GUUCCGUUGGCGUAAUGGUUACACGUCUCCCUCCUAAGGAGAAGACUGCGGGUUCGAGUCCCGUGCGCAACG [A20U G23A A65G G68C], the yeast fitness is 0.513.
On to GUUCCGUUGGCGUAAUGGUUACGCGUCUCCCUCCUAAGGAGAAGACUGUGGGUUCGAGUCCCGUACGGAACG [A20U C49U], for which the yeast fitness came to 0.899.
As to GUUCCGUUGGCGUAAUGGUUACGCGUCUCCCUCCUAAGGAGAAGACUGAGGGUUCGAGUCCCGUACGGAACG [A20U C49A], the yeast fitness was 0.708.
GUUCCGUUGGCGUAAUGGUUACGCGUCUCCCUCCUAAAGAGAAGACUGCGGGUUCGAGUCCCGUACGGAGCG [A20U G38A A70G]: the yeast fitness was determined as 0.516.
In the case of GUUCCGUUGGCGUAAUGGUUACGCGUCUCCCUCCUAAAGAGAAGAAUGCGGGUUCGAGUCCCGUACGGAACG [A20U G38A C46A], the yeast fitness amounted to 0.541.
GUUCCGUUGGCGUAAUGGUUACGCGUCUCCCUCCUAAGGAGAAGACUGCGGGUUCGAGUCUCGUACUGAACG [A20U C61U G67U]: the yeast fitness was at most 0.5.
As to GUUCCGUUGGCGUAAUGGUUACGCGUCUCCCUCCUAAGGAGAAGACUGCGGGUUCGAGUCCUGUACGGAACG [A20U C62U], the yeast fitness is 1.02.
On to GUUCCGUUGGCGUAAUGGUUACGCGUCUCCCUCCUAAGGAGAAGACUGCGGGUUCGAGUCCAGUACGGAACG [A20U C62A], for which the yeast fitness turned out to be 0.73.
GUUCCGUUGGCGUAAUGGUUACACGUCUCCUUCCUAAGAAGAAGACUGCGGGUUCAAGUCCCGUACGGAACG [A20U G23A C31U G39A G56A]: the yeast fitness is at most 0.5.
For the variant GUUCCGUUGGCGUAAUGGUUACGCGUCUCCCUCUUAAGGAGAAGACUGCGCGUUCGAGUCCCGUACGGAACG [A20U C34U G51C], the yeast fitness was at most 0.5.
Consider GUUCCGUUGGCGUAAUGGUUACGCGUCUCCCUCCUAAGGAGAAGACUGCGGGUUCGAGUCCCGUAUGGAACG [A20U C66U], for which the yeast fitness was 0.8.
Turning to GUUCCGUUGGCGUAAUGGUUACACGUCUCCCUCCUAAGGAGAAGACUGCGGGUUCAAGUCCCGUACGGCACG [A20U G23A G56A A69C], the yeast fitness is at most 0.5.
With GUUCCGUUGGCGUAAUGGUUACACGUCUCCCUCCUAAGGAGAAGACUGCGGGUUCGAGUCUCGUACGGAACG [A20U G23A C61U], the yeast fitness turned out to be 0.561.
Regarding GUUCCGUUGGCGUAAUGGUUACGCGUCUCCCUCCUAAGCAGAAGACUGCGGGUUGGAGUCCCGUACGGAACG [A20U G39C C55G], the yeast fitness is at most 0.5.
As to GUUCCGUUGGCGUAAUGGUUACGCGUCUCCCUCCUAAGGAGAAGACUGGGGGUUCGAGUCCCGUACGGUACG [A20U C49G A69U], the yeast fitness turned out to be 0.677.
As to GUUCCGUUGGCGUAAUGGUUACACGUCUCCCUCCUAAGGAGAAGACUGCGGGUUCGAGUCCCGUACGAUUCG [A20U G23A G68A A69U A70U], the yeast fitness was at most 0.5.
The result for GUUCCGUUGGCGUAAUGGUUACGCGUCUCCCUCCUAAGGAGAAGACUGCGGGUUUGAGUCCCGUACAGAACG [A20U C55U G67A] reads at most 0.5; that for GUUCCGUUGGCGUAAUGGUUACGCGUCUCCCUCCUAAGGAAAAGACUGCGGGUUCGAGUCCCGUACGGAACG [A20U G41A], 0.867; that for GUUCCGUUGGCGUAAUGGUUACGCGUCUCCCUCUUAAGGAGAAGACUGCGCGUUCGAGUUCCGUACGGAACG [A20U C34U G51C C60U], at most 0.5.
As to GUUCCGUUGGCGUAAUGGUUACGCGUCUCCCUCGUAAGGAGGUGACUGCGGGUUCGAGUCCCGUGCGGAUCG [A20U C34G A42G A43U A65G A70U], the yeast fitness is at most 0.5.
With GUUCCGUUGGCGUAAUGGUUACGCGUCUCCCUCCUAAGGAGAAGAUUGCGGGUUCGAGUCCCGUACGGCACG [A20U C46U A69C], the yeast fitness amounted to 0.744.
As to GUUCCGUUGGCGUAAUGGUUACACGUCUCCCUCAUUAGGAGAAGACUGCGGGUUCGAGUCCCGUACGGAACG [A20U G23A C34A A36U], the yeast fitness was at most 0.5.
Regarding GUUCCGUUGGCGUAAUGGUUACACGUCUCCCUCCUAAGGAGAAGACUGCGGGUUCGAGUCCCGUACGGAACG [A20U G23A], the yeast fitness was 0.822.
With GUUCCGUUGGCGUAAUGGUUACGCGUCUCCCUCGUAAGGAGAAGACUCCGGGUUCGAGUCCCGUACACAACG [A20U C34G G48C G67A G68C], the yeast fitness is at most 0.5.
GUUCCGUUGGCGUAAUGGUUACGCGUCUCCCUCCUAAGGAGAAGACUGCGGGUUCGAGUCAUGUUCGGCACG [A20U C61A C62U A65U A69C]: the yeast fitness is at most 0.5.
Turning to GUUCCGUUGGCGUAAUGGUUACGCGUCUCCCUCCUAAGGAGAAGACUGCGGGUUCGAGUGCCGUACAGAACG [A20U C60G G67A], the yeast fitness was at most 0.5.
